In brackets after ≈: the same amount, converted by molar mass. Activity calls are given as the source filed them. No cut-off for these calls is given here.
Tests used:
Cathepsin S [1] = biological target: Cathepsin S (Mus musculus, UniProt O70370); assay: Inhibition of mouse cathepsin S using benzyloxycarbonyl-L-Leucyl-L-Arginine 4-Methyl-coumaryl-7-amide substrate by FRET assay
Rattus norvegicus = organism: Rattus norvegicus; assay: Inhibition of rat cathepsin S G137C mutant using benzyloxycarbonyl-L-Leucyl-L-Arginine 4-Methyl-coumaryl-7-amide substrate by FRET assay
Cathepsin S [2] = biological target: Cathepsin S (Homo sapiens, UniProt P25774); assay: Inhibition of human cathepsin S using benzyloxycarbonyl-L-Leucyl-L-Arginine 4-Methyl-coumaryl-7-amide substrate by FRET assay
Procathepsin L = Procathepsin L (Homo sapiens, UniProt P07711); assay: Inhibition of human cathepsin L using benzyloxycarbonyl-L-Leucyl-L-Arginine 4-Methyl-coumaryl-7-amide substrate by FRET assay
[3] = Volume of distribution in Beagle dog at 1 mg/kg, iv or 3 mg/kg, po; format: ADME, organism-based, Canis lupus familiaris; conditions: in vivo
[4] = Drug metabolism in rat liver microsomes after 30 mins at 4 uM; format: ADME; conditions: read-out: Drug metabolism
[5] = Clearance in Beagle dog at 1 mg/kg, iv or 3 mg/kg, po; format: ADME, organism-based, Canis lupus familiaris; conditions: in vivo
[6] = Oral bioavailability in Beagle dog at 3 mg/kg; format: ADME, organism-based, Canis lupus familiaris; conditions: in vivo
Mus musculus [7] = assay: Inhibition of CaCl2-induced abdominal aortic aneurysm in 129SvEv mouse assessed as reduction in aortic diameter at 1 to 30 mg/kg dosed through oral gavage BID for 4 weeks with first dose given one day prior to surgery; format: functional, organism-based; conditions: Abdomen
[8] = Drug metabolism in dog liver microsomes after 30 mins at 4 uM; format: ADME, Canis lupus familiaris; conditions: read-out: Drug metabolism
[9] = Dissociation constant, basic pKa of the compound; format: physicochemical
[10] = Drug metabolism in mouse liver microsomes after 30 mins at 4 uM; format: ADME; conditions: read-out: Drug metabolism
CYP2D6 = CYP2D6 (Homo sapiens, UniProt P10635); assay: Inhibition of CYP2D6 (unknown origin) using bufuralol substrate at 10 uM; format: ADME; conditions: probe bufuralol
CYP3A4 = CYP3A4 (Homo sapiens, UniProt P08684); assay: Inhibition of CYP3A4 (unknown origin) using midazolam substrate at 10 uM; format: ADME; conditions: probe midazolam
[11] = Lipophilicity, log D of the compound at pH 4.0; format: physicochemical; conditions: buffer
MDCK = assay: Permeability from apical to basolateral side in MDCK cells at 2.5 uM incubated for 1 hr; format: ADME, cell-based, Canis lupus familiaris; conditions: dog
[12] = Lipophilicity, log P of the compound; format: physicochemical; conditions: octanol/water
[13] = Drug metabolism in human liver microsomes after 30 mins at 4 uM; format: ADME; conditions: read-out: Drug metabolism
CYP2C9 = CYP2C9 (Homo sapiens, UniProt P11712); assay: Inhibition of CYP2C9 (unknown origin) using diclofenac substrate at 10 uM; format: ADME; conditions: probe diclofenac
[14] = Solubility in simulated gastric fluid; format: ADME
[15] = AUC (0 to 24 hrs) in 129SvEv mouse model of CaCl2-induced abdominal aortic aneurysm at 30 mg/kg dosed through oral gavage BID for 4 weeks with first dose given one day prior to surgery; format: ADME, organism-based, Abdomen; design: time < 24 hr, dose 30 mg/kg, route oral; conditions: in vivo
[16] = AUC (0 to 24 hrs) in 129SvEv mouse model of CaCl2-induced abdominal aortic aneurysm at 10 mg/kg dosed through oral gavage BID for 4 weeks with first dose given one day prior to surgery; format: ADME, organism-based, Abdomen; design: time < 24 hr, dose 10 mg/kg, route oral; conditions: in vivo
[17] = AUC (0 to 24 hrs) in 129SvEv mouse model of CaCl2-induced abdominal aortic aneurysm at 1 mg/kg dosed through oral gavage BID for 4 weeks with first dose given one day prior to surgery; format: ADME, organism-based, Abdomen; design: time < 24 hr, dose 1 mg/kg, route oral; conditions: in vivo
Plasma [18] = assay: Stability in human plasma assessed as loss of parent compound after 30 mins; format: ADME, cell-free; conditions: 0.5 h
Summary of the method: (§1)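 Compound incubated in human or rat plasma for up to 30 min; loss of parent compound tested for statistical significance.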

Mus musculus [19] = assay: Inhibition of CaCl2-induced abdominal aortic aneurysm in 129SvEv mouse assessed as reduction in aortic diameter at 10 mg/kg dosed through oral gavage BID for 4 weeks with first dose given one day prior to surgery; format: functional; conditions: Abdomen
hERG = hERG (Homo sapiens, UniProt Q12809); assay: Displacement of [3H]astemizole form human ERG expressed in HEK293 cell membranes at 100 uM; conditions: HEK293 cell membranes that express human ERG, probe [3H]astemizole
[20] = AUC (0 to 24 hrs) in 129SvEv mouse model of CaCl2-induced abdominal aortic aneurysm at 3 mg/kg dosed through oral gavage BID for 4 weeks with first dose given one day prior to surgery; format: ADME, organism-based, Abdomen; design: time < 24 hr, dose 3 mg/kg, route oral; conditions: in vivo
Mus musculus [21] = assay: Inhibition of CaCl2-induced abdominal aortic aneurysm in 129SvEv mouse assessed as reduction in aortic diameter at 3 mg/kg dosed through oral gavage BID for 4 weeks with first dose given one day prior to surgery; format: functional; conditions: Abdomen
Mus musculus [22] = assay: Inhibition of CaCl2-induced abdominal aortic aneurysm in 129SvEv mouse assessed as reduction in aortic diameter at 1 mg/kg dosed through oral gavage BID for 4 weeks with first dose given one day prior to surgery; format: functional; conditions: Abdomen
Plasma [23] = assay: Stability in rat plasma assessed as loss of parent compound after 30 mins; format: ADME, cell-free; conditions: 0.5 h; summary of the method: as §1
Mus musculus [24] = assay: Inhibition of CaCl2-induced abdominal aortic aneurysm in 129SvEv mouse assessed as reduction in aortic diameter at 30 mg/kg dosed through oral gavage BID for 4 weeks with first dose given one day prior to surgery; format: functional; conditions: Abdomen

Chain of Cathepsin S (Homo sapiens, UniProt P25774) (P25774 whole entry): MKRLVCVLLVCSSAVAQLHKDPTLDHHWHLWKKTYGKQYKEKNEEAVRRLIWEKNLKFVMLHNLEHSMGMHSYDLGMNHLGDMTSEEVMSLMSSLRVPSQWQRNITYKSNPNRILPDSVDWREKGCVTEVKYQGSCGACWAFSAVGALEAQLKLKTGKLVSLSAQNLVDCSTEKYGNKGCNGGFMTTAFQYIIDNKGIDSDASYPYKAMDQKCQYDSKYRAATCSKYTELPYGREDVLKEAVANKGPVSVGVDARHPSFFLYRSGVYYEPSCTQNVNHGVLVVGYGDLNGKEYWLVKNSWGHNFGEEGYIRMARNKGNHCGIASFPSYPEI
Chain of Cathepsin S (Mus musculus, UniProt O70370) (O70370 whole entry): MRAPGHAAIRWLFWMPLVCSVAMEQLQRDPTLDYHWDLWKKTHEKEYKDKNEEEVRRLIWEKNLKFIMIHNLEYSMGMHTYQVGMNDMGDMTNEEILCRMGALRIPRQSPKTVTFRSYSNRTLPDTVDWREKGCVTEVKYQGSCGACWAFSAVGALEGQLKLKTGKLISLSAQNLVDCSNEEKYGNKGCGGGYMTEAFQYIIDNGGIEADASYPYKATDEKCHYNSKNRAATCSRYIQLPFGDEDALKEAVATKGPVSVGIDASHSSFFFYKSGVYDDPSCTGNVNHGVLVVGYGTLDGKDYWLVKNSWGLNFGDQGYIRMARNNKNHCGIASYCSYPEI
Chain of CYP3A4 (P08684 whole entry): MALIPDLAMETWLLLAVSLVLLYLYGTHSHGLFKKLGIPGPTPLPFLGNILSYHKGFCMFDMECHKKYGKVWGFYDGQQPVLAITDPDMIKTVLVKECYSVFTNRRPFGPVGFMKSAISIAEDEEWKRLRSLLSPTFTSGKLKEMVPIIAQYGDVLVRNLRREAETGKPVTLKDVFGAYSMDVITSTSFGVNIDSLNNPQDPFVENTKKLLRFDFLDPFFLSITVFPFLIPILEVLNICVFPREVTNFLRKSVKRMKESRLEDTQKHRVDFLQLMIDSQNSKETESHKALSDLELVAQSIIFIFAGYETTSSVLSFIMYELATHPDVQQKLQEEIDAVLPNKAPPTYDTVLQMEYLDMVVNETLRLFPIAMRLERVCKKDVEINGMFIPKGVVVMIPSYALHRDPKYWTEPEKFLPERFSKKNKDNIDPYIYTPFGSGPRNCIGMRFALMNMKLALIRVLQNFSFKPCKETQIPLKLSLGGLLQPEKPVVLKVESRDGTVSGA
Chain of CYP2C9 (P11712 whole entry): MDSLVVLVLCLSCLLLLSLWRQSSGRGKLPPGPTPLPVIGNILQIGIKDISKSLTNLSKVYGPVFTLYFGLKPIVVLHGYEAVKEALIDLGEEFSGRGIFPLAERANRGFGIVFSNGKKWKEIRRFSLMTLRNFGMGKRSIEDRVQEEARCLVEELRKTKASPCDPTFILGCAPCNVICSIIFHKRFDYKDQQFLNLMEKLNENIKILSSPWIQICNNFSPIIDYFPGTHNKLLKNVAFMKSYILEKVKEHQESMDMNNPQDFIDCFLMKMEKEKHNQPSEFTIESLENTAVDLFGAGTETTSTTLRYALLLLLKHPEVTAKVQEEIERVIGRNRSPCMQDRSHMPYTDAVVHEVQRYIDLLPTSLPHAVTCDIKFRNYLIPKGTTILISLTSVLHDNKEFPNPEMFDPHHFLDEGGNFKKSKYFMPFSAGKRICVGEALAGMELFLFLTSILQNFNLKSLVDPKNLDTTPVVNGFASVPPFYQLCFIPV
Chain of CYP2D6 (P10635 whole entry): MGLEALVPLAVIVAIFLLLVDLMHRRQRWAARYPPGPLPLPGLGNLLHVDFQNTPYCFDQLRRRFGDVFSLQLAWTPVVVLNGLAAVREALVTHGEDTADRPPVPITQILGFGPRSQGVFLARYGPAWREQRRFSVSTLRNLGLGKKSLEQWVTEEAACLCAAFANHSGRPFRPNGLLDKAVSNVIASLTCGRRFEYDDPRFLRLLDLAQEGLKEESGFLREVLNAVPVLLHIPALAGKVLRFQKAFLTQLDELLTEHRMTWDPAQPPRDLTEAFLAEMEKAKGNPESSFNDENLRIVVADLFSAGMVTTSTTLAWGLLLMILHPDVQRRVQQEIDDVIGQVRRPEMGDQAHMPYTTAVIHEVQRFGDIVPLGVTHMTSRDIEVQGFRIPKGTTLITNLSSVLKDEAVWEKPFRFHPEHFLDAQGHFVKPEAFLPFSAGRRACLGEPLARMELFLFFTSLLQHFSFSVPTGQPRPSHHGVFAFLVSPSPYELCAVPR
Chain of Procathepsin L (P07711 whole entry): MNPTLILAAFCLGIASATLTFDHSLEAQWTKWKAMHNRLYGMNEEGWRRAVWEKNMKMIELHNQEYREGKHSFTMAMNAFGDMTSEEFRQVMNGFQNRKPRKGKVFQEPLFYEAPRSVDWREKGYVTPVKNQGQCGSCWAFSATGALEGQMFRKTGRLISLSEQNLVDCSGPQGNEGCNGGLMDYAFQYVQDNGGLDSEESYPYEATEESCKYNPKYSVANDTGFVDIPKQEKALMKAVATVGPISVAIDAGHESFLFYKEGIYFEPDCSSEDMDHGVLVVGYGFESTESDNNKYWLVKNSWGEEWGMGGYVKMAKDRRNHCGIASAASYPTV
Chain of hERG (Q12809 whole entry): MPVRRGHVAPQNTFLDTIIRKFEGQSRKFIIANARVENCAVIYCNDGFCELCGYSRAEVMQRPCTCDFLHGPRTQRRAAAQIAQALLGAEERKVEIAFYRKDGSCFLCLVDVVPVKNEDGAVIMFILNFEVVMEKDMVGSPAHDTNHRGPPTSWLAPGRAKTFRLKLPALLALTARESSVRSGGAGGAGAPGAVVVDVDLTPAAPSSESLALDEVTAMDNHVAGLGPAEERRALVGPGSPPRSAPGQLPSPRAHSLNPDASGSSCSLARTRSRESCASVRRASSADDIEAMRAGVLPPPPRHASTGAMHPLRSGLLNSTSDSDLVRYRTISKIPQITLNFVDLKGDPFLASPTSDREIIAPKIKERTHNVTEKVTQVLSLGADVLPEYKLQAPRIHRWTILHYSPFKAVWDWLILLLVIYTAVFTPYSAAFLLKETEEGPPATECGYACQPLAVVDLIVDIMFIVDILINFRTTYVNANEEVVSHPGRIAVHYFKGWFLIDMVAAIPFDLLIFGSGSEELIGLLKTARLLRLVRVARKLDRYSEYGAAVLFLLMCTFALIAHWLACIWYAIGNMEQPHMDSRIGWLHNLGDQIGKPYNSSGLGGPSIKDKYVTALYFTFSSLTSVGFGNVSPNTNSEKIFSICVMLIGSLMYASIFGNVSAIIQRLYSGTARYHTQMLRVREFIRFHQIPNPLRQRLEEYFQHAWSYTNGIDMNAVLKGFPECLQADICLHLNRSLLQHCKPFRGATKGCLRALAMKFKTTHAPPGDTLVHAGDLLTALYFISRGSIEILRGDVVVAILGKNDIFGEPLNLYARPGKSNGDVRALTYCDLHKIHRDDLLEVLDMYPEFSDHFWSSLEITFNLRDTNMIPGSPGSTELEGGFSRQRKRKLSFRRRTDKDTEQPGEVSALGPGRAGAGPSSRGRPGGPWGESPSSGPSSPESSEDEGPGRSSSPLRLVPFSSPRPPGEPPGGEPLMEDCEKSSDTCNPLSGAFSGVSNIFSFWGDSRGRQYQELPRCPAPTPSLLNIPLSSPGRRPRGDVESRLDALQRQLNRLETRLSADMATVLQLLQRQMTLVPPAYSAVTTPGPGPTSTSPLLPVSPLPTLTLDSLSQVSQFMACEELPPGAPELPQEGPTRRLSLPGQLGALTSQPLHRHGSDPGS

Which IC50 (Cathepsin S [1]) does the source give for `CN1CCN(C(=O)Nc2ccc3c(c2)C(NC(=O)c2ccccc2)CCC3)CC1` (centres undefined) here?
Its IC50 is 2780 nM.

What about the inhibition (Rattus norvegicus) of the same compound?
Its inhibition is “inactive”.

What about the IC50 (Cathepsin S [2]) of the same compound?
Its IC50 is 1290 nM.

For `O=C(N[C@@H]1CCCc2ccc(/N=C/N3CCCCCC3)cc21)c1ccc(Br)cc1`, which IC50 (Cathepsin S [1]) is on record?
Its IC50 is 1570 nM.

What about the inhibition (Rattus norvegicus) of the same compound?
Its inhibition is “inactive”.

And the IC50 (Procathepsin L)?
The IC50 was over 100000 nM.

What about the IC50 (Cathepsin S [2]) of the same compound?
Its IC50 is 1170 nM.

What does the source list for `CNC(=O)O[C@H]1CCc2ccc(N3CCN(C4COC4)CC3)cc2[C@@H]1NC(=O)c1ccc(F)cc1`?
Vd [3]: < 1 L/kg; metabolised at 0.5 h, 4 µM [4]: < 20%; clearance [5]: < 4 mL/min/kg; bioavailability [6]: > 75%; inhibition (Mus musculus [7]): Dose-dependent effect; metabolised at 0.5 h, 4 µM [8]: < 20%; pKa [9]: 5; IC50 (Cathepsin S [1]): 3.91 nM; metabolised at 0.5 h, 4 µM [10]: < 20%; inhibition at 10 µM (CYP2D6): < 15%; inhibition (Rattus norvegicus): inactive; inhibition at 10 µM (CYP3A4): < 15%; logD [11]: 1.2; permeability (MDCK): > 4%; logP [12]: 2.24; metabolised at 0.5 h, 4 µM [13]: < 20%; IC50 (Cathepsin S [2]): 12.4 nM; inhibition at 10 µM (CYP2C9): < 15%; solubility [14]: 1130 µg/mL (≈ 2340 µM)

With `CN1CCN(c2ccc3c(c2)C(NC(=O)c2ccccc2)CCC3)CC1` (centres undefined) as the compound, how does the IC50 (Cathepsin S [1]) read?
Its IC50 is 3930 nM.

And the inhibition (Rattus norvegicus)?
Its inhibition is “inactive”.

What about the IC50 (Cathepsin S [2]) of the same compound?
The IC50 was 4000 nM.

With `CNC(=O)O[C@H]1COc2ccc(N3CCN(C4COC4)CC3)cc2[C@@H]1NC(=O)c1ccc(F)cc1` as the compound, how does the Vd [3] read?
The Vd was under 1 L/kg.

And the metabolised at 0.5 h, 4 µM [4]?
The metabolised at 0.5 h, 4 µM was under 20%.

What about the clearance [5] of the same compound?
Its clearance is under 4 mL/min/kg.

And the bioavailability [6]?
Its bioavailability is over 75%.

And the inhibition (Mus musculus [7])?
The inhibition was “Dose-dependent effect”.

And the AUC(0-t) at 24 h [15]?
Its AUC(0-t) at 24 h is 35400 ng·h/mL.

What about the AUC(0-t) at 24 h [16] of the same compound?
The AUC(0-t) at 24 h was 5880 ng·h/mL.

And the metabolised at 0.5 h, 4 µM [8]?
The metabolised at 0.5 h, 4 µM was under 20%.

And the pKa [9]?
Its pKa is 5.11.

What about the AUC(0-t) at 24 h [17] of the same compound?
Its AUC(0-t) at 24 h is 756 ng·h/mL.

What about the IC50 (Cathepsin S [1]) of the same compound?
The IC50 was 1.67 nM.

And the metabolised at 0.5 h, 4 µM [10]?
The metabolised at 0.5 h, 4 µM was under 20%.

What about the inhibition at 10 µM (CYP2D6) of the same compound?
Its inhibition at 10 µM is under 15%.

And the inhibition (Rattus norvegicus)?
The inhibition was “inactive”.

What about the Stability (Plasma [18]) of the same compound?
Its Stability is “Stable”.

And the inhibition at 10 µM (CYP3A4)?
The inhibition at 10 µM was under 15%.

What about the inhibition in vivo at 10 mg/kg (Mus musculus [19]) of the same compound?
Its inhibition in vivo at 10 mg/kg is 87%.

What about the logD [11] of the same compound?
Its logD is 1.

What about the inhibition at 100 µM (hERG) of the same compound?
The inhibition at 100 µM was 6%.

What about the permeability (MDCK) of the same compound?
Its permeability is over 4%.

What about the logP [12] of the same compound?
Its logP is 2.24.

And the metabolised at 0.5 h, 4 µM [13]?
Its metabolised at 0.5 h, 4 µM is under 20%.

What about the AUC(0-t) at 24 h [20] of the same compound?
The AUC(0-t) at 24 h was 2330 ng·h/mL.

And the inhibition in vivo at 3 mg/kg (Mus musculus [21])?
The inhibition in vivo at 3 mg/kg was 83%.

What about the inhibition in vivo at 1 mg/kg (Mus musculus [22]) of the same compound?
Its inhibition in vivo at 1 mg/kg is 58%.

What about the Stability (Plasma [23]) of the same compound?
The Stability was “Stable”.

And the IC50 (Cathepsin S [2])?
Its IC50 is 7.7 nM.

What about the inhibition at 10 µM (CYP2C9) of the same compound?
Its inhibition at 10 µM is under 15%.

What about the solubility [14] of the same compound?
Its solubility is 1440 µg/mL (≈ 2970 µM).

What about the inhibition in vivo at 30 mg/kg (Mus musculus [24]) of the same compound?
Its inhibition in vivo at 30 mg/kg is 87%.

From ChEMBL document CHEMBL3351795, “Discovery of Cathepsin S Inhibitor LY3000328 for the Treatment of Abdominal Aortic Aneurysm” (ACS Med Chem Lett, 2014)
